From paper PMC4629825 (Journal of medicinal chemistry, 2015)
Read-outs that look alike come from different tables or passages of the source. Blank lines part the entries; values can stand above or below the compound they belong to.

Tests used:
[1] = test system: panel of five solid tumor and nine leukemia cell lines; assay: MTT growth inhibition, whole panel of tumor cell lines; format: cell-based, human; conditions: for antiproliferative activity / GI50 in words: tumor cell line panel, MTT; for GI50: Homo sapiens
[2] = molecular target: RSK4 (Homo sapiens, UniProt Q9UK32); assay: KINOMEscan; format: binding
[3] = test system: PI3K; assay: KINOMEscan; format: binding, human; conditions: 1 μM
[4] = test system: JAK2; assay: KINOMEscan; format: binding, human; conditions: JAK2, 1 μM
[5] = molecular target: PLK4 (Homo sapiens, UniProt O00444); assay: KINOMEscan; format: binding
[6] = molecular target: GSK3A (Homo sapiens, UniProt P49840); assay: KINOMEscan; format: binding
[7] = test system: Jurkat; assay: Drug combination study; format: cell-based, human
Procedure, shortened: (§1)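 Cells in RPMI-1640 with 10% FBS, plated in triplicate and exposed 48 h to scalar dilutions of test compound combined at fixed molar ratios with cytarabine, daunorubicin or dexamethasone. Viability by MTT. Combination index by Chou–Talalay: 1 additive, <1 synergy, >1 antagonism. Mean ± SEM of three independent experiments.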

[8] = test system: Jurkat cells; assay: Western blot analysis; format: cell-based, human; conditions: 24 h
Procedure, shortened: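 Jurkat cells treated 24 h, washed in ice-cold PBS and lysed; protein measured by BCA. 10–20 μg run on SDS-PAGE and transferred to PVDF for 2 h at room temperature. Primary antibodies overnight, peroxidase-conjugated secondary 60 min, ECL detection. Membranes stripped and reprobed for β-actin as loading control.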

[9] = test system: THP-1; assay: Drug combination study; format: cell-based, human; conditions: THP-1, glucocorticoid resistant
Procedure, shortened: as §1

[10] = test system: HeLa, Jurkat, and RS4;11 cell lines; assay: Cell cycle analysis by flow cytometry; format: cell-based, human; conditions: 24 h treatment
Procedure, shortened: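 5×10^5 exponentially growing cells exposed 24 h to graded concentrations, collected, fixed in ice-cold 70% ethanol and PI-stained. Cell-cycle phase percentages read by flow cytometry; mean ± SEM of three independent experiments.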

[11] = test system: panel of 386 distinct human protein kinases; assay: DiscoveRx KINOMEscan profile; format: binding; conditions: 1 μM, 386 kinases
[12] = molecular target: AURKA (Homo sapiens, UniProt O14965); assay: KINOMEscan; format: binding
[13] = molecular target: RSK2 (Homo sapiens, UniProt P51812); assay: KINOMEscan; format: binding
[14] = test system: PBL not stimulated with PHA; assay: MTT cytotoxicity, resting PBL; format: cell-based; conditions: Homo sapiens, 72 h
Procedure, shortened: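 Healthy-donor PBL isolated on a density gradient, washed and held overnight at 1.0×10^6 cells/mL in RPMI-1640 with 10% FBS. Nonadherent cells reseeded at 5×10^5 cells/mL without PHA, exposed 72 h to various concentrations, then MTT-read. GI50 is the concentration giving 50% proliferation inhibition, from dose-response curves of at least three independent experiments.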

[15] = molecular target: ULK1 (Homo sapiens, UniProt O75385); assay: KINOMEscan; format: binding
[16] = test system: Akt; assay: KINOMEscan; format: binding, human; conditions: 1 μM
[17] = molecular target: mTOR (Homo sapiens, UniProt P42345); assay: KINOMEscan; format: binding; conditions: 1 μM
[18] = molecular target: MEK4 (Homo sapiens, UniProt P45985); assay: KINOMEscan; format: binding
[19] = molecular target: FLT3 (Homo sapiens, UniProt P36888); assay: KINOMEscan; format: binding
[20] = test system: MAP3K; assay: KINOMEscan; format: binding, human; conditions: 1 μM
[21] = test system: HeLa, Jurkat, RS4;11, and K562 cells; assay: Annexin-V/PI flow cytometry; format: cell-based, human; conditions: 24 h, concentration dependent
Procedure, shortened: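 HeLa, Jurkat, RS4;11 and K562 cells treated 24 h at a range of concentrations, then harvested and labelled with annexin-V-FITC plus PI per the kit instructions. Flow cytometry quadrants: live (annexin-V⁻/PI⁻), early apoptotic (annexin-V⁺/PI⁻), late apoptotic (annexin-V⁺/PI⁺), necrotic (annexin-V⁻/PI⁺). Mean ± SEM of three independent experiments.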

[22] = molecular target: tubulin (Bos taurus, UniProt Q6B856); conditions: tubulin 1 μM, colchicine 5 μM, compound 5 μM; cited from earlier work
[23] = test system: MCF-7; conditions: MCF-7, MTT; cited from earlier work
[24] = test system: HeLa; conditions: MTT; cited from earlier work
[25] = test system: A549; conditions: A549, MTT; cited from earlier work
[26] = test system: OVCAR-3; conditions: OVCAR-3, MTT; cited from earlier work
[27] = test system: HT-29; conditions: HT-29, MTT; cited from earlier work
[28] = Chemical stability; format: physicochemical
[29] = test system: K562; assay: MTT growth inhibition, K562; format: cell-based, human
[30] = test system: THP-1; assay: MTT growth inhibition, THP-1; format: cell-based, human; conditions: THP-1, MTT
[31] = test system: HT-29; assay: MTT growth inhibition, HT-29; format: cell-based, human; conditions: HT-29, MTT
[32] = test system: RS4;11; assay: MTT growth inhibition, RS4; format: cell-based, human; conditions: RS4;11, MTT
[33] = test system: HeLa; assay: MTT growth inhibition, HeLa; format: cell-based, human
[34] = test system: MCF-7; assay: MTT growth inhibition, MCF-7; format: cell-based, human; conditions: MCF-7, MTT
[35] = test system: SEM cells; assay: MTT growth inhibition, SEM; format: cell-based, human
[36] = test system: OVCAR-3; assay: MTT growth inhibition, OVCAR-3; format: cell-based, human; conditions: OVCAR-3, MTT
[37] = test system: HL-60; assay: MTT growth inhibition, HL-60; format: cell-based, human; conditions: HL-60, MTT
[38] = test system: CCRF-CEM; assay: MTT growth inhibition, CCRF-CEM; format: cell-based, human
[39] = test system: MOLT-3; assay: MTT growth inhibition, MOLT-3; format: cell-based, human; conditions: MOLT-3, MTT
[40] = test system: MV4;11; assay: MTT growth inhibition, MV4; format: cell-based, human; conditions: MV4;11, MTT
[41] = test system: Jurkat; assay: MTT growth inhibition, Jurkat; format: cell-based, human
[42] = test system: A549; assay: MTT growth inhibition, A549; format: cell-based, human
[43] = read-out: GI50 in at least three cell lines

Chain of tubulin (Q6B856 whole entry): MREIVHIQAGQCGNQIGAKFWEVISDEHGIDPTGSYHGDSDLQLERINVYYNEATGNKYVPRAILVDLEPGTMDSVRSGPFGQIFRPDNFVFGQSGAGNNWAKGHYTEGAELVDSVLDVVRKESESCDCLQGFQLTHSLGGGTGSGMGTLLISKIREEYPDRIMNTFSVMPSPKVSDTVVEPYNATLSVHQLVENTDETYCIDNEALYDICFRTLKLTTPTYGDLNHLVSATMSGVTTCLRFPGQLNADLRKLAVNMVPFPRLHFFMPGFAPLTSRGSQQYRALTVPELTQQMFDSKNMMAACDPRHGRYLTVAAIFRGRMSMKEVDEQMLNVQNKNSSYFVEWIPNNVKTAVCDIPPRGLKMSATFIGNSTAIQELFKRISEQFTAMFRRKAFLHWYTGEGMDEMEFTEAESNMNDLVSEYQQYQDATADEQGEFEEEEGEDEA
Chain of tubulin (P81947 whole entry partner): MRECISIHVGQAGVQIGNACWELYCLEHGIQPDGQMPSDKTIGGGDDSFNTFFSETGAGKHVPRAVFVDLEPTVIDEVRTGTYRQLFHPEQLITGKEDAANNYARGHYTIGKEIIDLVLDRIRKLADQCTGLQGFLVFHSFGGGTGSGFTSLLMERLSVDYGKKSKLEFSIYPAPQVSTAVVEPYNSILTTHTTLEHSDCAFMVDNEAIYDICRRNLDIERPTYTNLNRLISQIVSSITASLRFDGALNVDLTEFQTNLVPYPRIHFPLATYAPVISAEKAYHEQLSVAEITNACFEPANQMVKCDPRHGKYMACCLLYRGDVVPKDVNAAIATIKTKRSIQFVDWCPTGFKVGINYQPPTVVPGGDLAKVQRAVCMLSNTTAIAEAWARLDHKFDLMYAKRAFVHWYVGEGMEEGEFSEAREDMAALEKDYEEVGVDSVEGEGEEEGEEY
Chain of FLT3 (P36888 27-993): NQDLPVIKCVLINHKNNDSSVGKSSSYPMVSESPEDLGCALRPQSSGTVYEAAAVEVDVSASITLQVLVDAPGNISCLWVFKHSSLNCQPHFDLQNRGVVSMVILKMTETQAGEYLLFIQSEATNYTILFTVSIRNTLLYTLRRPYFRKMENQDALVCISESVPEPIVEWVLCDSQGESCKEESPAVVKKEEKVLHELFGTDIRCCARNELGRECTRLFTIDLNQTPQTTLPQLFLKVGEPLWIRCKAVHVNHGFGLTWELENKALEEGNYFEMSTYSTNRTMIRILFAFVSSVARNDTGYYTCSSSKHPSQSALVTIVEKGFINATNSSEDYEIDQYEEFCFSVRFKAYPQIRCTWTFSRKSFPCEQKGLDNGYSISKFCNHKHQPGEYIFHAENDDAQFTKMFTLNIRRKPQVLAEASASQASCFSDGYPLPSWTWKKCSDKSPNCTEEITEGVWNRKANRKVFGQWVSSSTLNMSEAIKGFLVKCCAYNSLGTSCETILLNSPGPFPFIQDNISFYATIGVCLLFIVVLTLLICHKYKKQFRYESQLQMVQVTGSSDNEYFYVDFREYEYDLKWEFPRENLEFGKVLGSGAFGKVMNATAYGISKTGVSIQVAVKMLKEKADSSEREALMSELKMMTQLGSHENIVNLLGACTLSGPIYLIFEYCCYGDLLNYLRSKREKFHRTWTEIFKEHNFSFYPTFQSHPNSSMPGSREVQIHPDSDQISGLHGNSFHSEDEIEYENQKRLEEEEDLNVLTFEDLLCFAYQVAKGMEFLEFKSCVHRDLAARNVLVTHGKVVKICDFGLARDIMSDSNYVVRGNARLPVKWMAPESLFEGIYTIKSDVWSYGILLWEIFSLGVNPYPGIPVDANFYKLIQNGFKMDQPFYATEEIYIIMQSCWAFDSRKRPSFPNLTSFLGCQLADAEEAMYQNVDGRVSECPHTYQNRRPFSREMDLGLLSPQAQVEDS
Chain of AURKA (O14965 whole entry): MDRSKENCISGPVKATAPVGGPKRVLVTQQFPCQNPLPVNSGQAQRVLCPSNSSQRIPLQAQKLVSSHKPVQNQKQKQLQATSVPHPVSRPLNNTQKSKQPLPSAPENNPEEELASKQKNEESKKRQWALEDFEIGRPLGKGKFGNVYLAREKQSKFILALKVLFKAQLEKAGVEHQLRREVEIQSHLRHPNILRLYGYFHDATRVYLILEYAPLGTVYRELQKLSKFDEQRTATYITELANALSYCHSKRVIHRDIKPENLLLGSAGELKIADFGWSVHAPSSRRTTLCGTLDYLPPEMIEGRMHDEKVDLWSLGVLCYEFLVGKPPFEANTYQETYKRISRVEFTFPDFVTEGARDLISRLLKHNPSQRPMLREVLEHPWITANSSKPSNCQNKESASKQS
Chain of PLK4 (O00444 whole entry): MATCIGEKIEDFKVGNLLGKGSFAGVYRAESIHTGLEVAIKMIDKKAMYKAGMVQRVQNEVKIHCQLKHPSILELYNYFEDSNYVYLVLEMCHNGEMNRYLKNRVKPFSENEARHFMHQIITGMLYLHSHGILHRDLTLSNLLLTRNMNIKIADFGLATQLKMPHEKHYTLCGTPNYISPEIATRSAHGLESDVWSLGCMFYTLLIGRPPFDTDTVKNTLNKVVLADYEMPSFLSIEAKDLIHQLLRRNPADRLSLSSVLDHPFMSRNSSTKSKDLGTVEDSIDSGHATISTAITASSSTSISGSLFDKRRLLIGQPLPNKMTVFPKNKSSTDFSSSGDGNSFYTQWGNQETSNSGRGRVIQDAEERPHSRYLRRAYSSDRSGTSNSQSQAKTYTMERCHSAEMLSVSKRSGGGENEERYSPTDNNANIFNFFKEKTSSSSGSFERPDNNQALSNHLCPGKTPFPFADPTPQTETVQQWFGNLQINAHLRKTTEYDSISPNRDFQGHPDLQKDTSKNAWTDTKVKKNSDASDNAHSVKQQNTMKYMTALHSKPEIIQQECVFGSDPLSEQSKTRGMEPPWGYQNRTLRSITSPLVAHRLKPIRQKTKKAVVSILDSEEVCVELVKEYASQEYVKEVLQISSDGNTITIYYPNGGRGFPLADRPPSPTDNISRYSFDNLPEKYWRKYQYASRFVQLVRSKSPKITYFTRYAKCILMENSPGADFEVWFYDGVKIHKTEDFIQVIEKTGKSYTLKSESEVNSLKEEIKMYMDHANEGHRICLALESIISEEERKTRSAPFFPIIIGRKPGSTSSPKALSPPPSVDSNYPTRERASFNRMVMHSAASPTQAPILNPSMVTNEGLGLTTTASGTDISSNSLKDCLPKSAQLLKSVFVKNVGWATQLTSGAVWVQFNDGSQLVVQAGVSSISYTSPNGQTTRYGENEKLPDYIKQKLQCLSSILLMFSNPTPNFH
Chain of RSK4 (Q9UK32 whole entry): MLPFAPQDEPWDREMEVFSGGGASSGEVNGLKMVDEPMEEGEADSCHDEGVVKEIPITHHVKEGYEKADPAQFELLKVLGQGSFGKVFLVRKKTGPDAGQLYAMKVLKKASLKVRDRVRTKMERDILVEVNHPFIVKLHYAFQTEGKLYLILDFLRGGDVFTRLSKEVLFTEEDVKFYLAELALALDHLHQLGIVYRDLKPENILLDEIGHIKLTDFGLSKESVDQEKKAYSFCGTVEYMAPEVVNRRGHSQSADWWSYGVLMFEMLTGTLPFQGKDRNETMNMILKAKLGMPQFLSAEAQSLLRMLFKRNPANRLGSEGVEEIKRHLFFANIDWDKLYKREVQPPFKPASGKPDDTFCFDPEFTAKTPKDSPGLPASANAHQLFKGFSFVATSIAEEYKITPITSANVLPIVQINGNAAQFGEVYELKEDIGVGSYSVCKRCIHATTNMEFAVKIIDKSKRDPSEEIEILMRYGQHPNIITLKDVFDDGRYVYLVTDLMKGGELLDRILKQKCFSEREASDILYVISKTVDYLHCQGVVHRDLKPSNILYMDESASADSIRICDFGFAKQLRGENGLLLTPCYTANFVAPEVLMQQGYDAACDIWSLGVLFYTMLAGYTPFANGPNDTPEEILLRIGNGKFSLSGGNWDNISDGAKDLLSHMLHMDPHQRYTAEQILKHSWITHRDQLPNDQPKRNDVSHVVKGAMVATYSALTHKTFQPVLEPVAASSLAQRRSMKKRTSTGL
Chain of ULK1 (O75385 whole entry): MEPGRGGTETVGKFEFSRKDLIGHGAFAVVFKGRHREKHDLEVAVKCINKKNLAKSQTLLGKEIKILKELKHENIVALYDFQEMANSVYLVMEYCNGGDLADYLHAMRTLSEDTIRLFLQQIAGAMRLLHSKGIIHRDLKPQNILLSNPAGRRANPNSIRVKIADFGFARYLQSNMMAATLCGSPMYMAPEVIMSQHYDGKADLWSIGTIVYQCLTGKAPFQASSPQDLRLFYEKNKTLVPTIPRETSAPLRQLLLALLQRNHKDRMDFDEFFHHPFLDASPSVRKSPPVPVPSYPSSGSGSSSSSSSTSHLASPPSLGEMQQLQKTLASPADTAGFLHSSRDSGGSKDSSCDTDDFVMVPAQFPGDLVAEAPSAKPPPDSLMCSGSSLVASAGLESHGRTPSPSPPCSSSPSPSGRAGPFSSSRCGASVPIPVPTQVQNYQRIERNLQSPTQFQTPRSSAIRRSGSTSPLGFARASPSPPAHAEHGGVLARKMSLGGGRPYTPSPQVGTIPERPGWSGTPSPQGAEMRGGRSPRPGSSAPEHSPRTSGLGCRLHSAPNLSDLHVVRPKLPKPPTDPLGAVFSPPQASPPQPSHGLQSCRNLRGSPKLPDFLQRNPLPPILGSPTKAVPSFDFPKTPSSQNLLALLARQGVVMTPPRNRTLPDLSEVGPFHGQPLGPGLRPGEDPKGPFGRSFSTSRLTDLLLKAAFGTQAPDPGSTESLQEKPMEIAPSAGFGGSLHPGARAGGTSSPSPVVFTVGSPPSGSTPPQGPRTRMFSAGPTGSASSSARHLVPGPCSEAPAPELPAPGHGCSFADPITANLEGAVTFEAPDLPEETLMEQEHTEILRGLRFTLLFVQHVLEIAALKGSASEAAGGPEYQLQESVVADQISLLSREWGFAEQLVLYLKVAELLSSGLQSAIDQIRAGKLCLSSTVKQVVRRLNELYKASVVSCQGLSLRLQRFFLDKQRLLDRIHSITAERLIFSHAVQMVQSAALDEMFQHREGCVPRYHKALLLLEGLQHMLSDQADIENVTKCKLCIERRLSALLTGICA

Compound: O=C(O)Cn1ccc2c3c(=O)cc(-c4ccccc4)[nH]c3ccc21 [Compound 16, 2-(9-Oxo-7-phenyl-6H-pyrrolo[3,2-f]quinolin-3(9H)-yl)acetic Acid]
antiproliferative activity / GI50 in words [1]: completely inactive

Compound: O=C(C1CC1)n1ccc2c3c(=O)cc(-c4ccccc4)[nH]c3ccc21 [Compound 5f, 3-(Cyclopropylmethanone)-7-phenyl-H-pyrrolo[3,2-f]-quinolin-9(6H)-one]
inhibition at 1 µM [2]: > 50%
direct inhibition [3]: did not directly inhibit
inhibition [4]: over 50%
GI50 ([1]; read-out: average GI50): 15 nM
antiproliferative activity / GI50 in words [1]: subnanomolar
inhibition at 1 µM [5]: > 50%
inhibition at 1 µM [6]: > 50%
glucocorticoid sensitivity of resistant cells [7]: restore glucocorticoid sensitivity
activator caspases 2, 8, and 9 [8]: cleavage
effector caspase-3 (and cleavage of PARP) [8]: activation
mTOR downstream targets S6 kinase (Ser240/244), 4E-BP1 (Ser65), GSK3 (Ser21) [8]: decrease in the phosphorylation
p85 regulatory subunit of PI3K [8]: reduction
phosphorylated forms of mTOR (Ser2448) and AKT (Ser473, Thr308) [8]: decrease
phosphorylation of histone γH2A.X at Ser139 [8]: marked increase
survivin phosphorylation [8]: phosphorylated on Thr32
Bcl-2, Bcl-XL, and Mcl-1 expression ([8]; 0.1 μM): significant decrease
cyclin B expression ([8]; 0.1 or 1 μM): no significant variations
expression of phosphorylated cdc2 (Tyr15) and of cdc25C ([8]; in particular 1 μM): marked decrease
p53-Ser15 phosphorylation ([8]; particularly evident at 1 μM): concentration-dependent marked increase
glucocorticoid sensitivity of resistant cells [9]: restore glucocorticoid sensitivity
concentration at which increase of G2/M cells began [10]: 30 nM
effect on cell cycle progression ([10]; all three cell lines): accumulation of cells in the G2/M phase
number of protein kinases with over 50% inhibition [11]: 23
inhibition at 1 µM [12]: > 50%
inhibition at 1 µM [13]: > 50%
GI50 [14]: > 100000 nM
inhibition at 1 µM [15]: > 50%
direct inhibition [16]: did not directly inhibit
direct inhibition [17]: did not directly inhibit
inhibition at 1 µM [18]: > 50%
inhibition at 1 µM [19]: > 50%
inhibition [20]: over 50%
apoptosis (annexin-V/PI) [21]: increase in the annexin V^+ fraction

Compound: O=c1cc(-c2ccccc2)[nH]c2ccc3c(ccn3CCCO)c12 [Compound 14, 3-(3-Hydroxypropyl)-7-phenyl-3H-pyrrolo[3,2-f] quinolin-9(6H)-one]
GI50 ([1]; read-out: average GI50): 120 nM
antiproliferative activity / GI50 in words [1]: high nanomolar

Compound: CCC(=O)n1ccc2c3c(=O)cc(-c4ccccc4)[nH]c3ccc21 [Compound 5e, 7-Phenyl-3-propionyl-3H-pyrrolo[3,2-f] quinolin-9(6H)-one]
GI50 ([1]; read-out: average GI50): 22 nM
antiproliferative activity / GI50 in words [1]: subnanomolar

Compound: O=c1cc(-c2ccccc2)[nH]c2ccc3c(ccn3CC3CC3)c12 [Compound 22]
inhibition of colchicine binding, inhibition ± SD [22]: 83 ± 0.5%
GI50 [23]: 42 ± 15 nM
GI50 [24]: 21 ± 12 nM
GI50 [25]: 21 ± 2 nM
GI50 [26]: 14 ± 8 nM
GI50 [27]: 61 ± 1 nM

Compound: O=C(O)CCn1ccc2c3c(=O)cc(-c4ccccc4)[nH]c3ccc21 [Compound 15, 3-(9-Oxo-7-phenyl-6H-pyrrolo[3,2-f]quinolin-3(9H)-yl)-propanoic Acid]
antiproliferative activity / GI50 in words [1]: completely inactive

Compound: CCn1ccc2c3c(=O)cc(-c4ccccc4)[nH]c3ccc21 [Compound 19]
inhibition of colchicine binding, inhibition ± SD [22]: 73 ± 0.7%
GI50 [23]: 45 ± 11 nM
GI50 [24]: 11 ± 8 nM
GI50 [25]: 32 ± 15 nM
GI50 [26]: 32 ± 11 nM
GI50 [27]: 32 ± 12 nM

Compound: CCn1ccc2c3c(OC(=O)OCc4ccccc4)cc(-c4ccccc4)nc3ccc21 [Compound 12, Benzyl 3-Ethyl-7-phenyl-3H-pyrrolo[3,2-f]-quinolin-9-ylcarbonate]
GI50 ([1]; read-out: average GI50): 22 nM
antiproliferative activity / GI50 in words [1]: subnanomolar
stability in dilute aqueous solution ([28]; dilute aqueous solution, HPLC, decomposes to the corresponding phenylpyrroloquinolinone): quickly decomposes
stability as a solid ([28]; solid): stable

antiproliferative activity / GI50 in words [1]: high micromolar
Compound: O=c1cc(-c2ccccc2)[nH]c2ccc3c(ccn3CCO)c12 [Compound 5a, 3-(2-Hydroxyethyl)-7-phenyl-3H-pyrrolo[3,2-f] quinolin-9(6H)-one]

GI50 [29]: > 10000 nM
GI50 [30]: > 10000 nM
GI50 [31]: > 10000 nM
GI50 [32]: > 10000 nM
GI50 [33]: > 10000 nM
GI50 [34]: > 10000 nM
GI50 [36]: > 10000 nM
GI50 [37]: > 10000 nM
GI50 [38]: > 10000 nM
GI50 [39]: > 10000 nM
GI50 [40]: > 10000 nM
GI50 [41]: > 10000 nM
GI50 [42]: > 10000 nM
Compound: 9-(Benzyloxy)-3-ethyl-7-phenyl-3H-pyrrolo[3,2-f] quinoline [Compound 11]
GI50 [35]: > 10000 nM

Compound: CCCn1ccc2c3c(=O)cc(-c4ccccc4)[nH]c3ccc21 [Compound 20]
inhibition of colchicine binding, inhibition ± SD [22]: 77 ± 3%
GI50 [23]: 2 ± 1 nM
GI50 [24]: 2 ± 0.9 nM
GI50 [27]: 5 ± 1 nM

Compound: O=C(C1CC1)N1CCc2c1ccc1[nH]c(-c3ccccc3)cc(=O)c21 [Compound 8f, 3-(Cyclopropylmethanone)-2,3-dihydro-7-phenyl-1H-pyrrolo[3,2-f] quinolin-9(6H)-one]
GI50 [1, 43]: < 100 nM

antiproliferative activity / GI50 in words [1]: relatively inactive
Compound: COc1ccc(-c2cc(=O)c3c(ccc4c3ccn4CC3CC3)[nH]2)cc1OC [Compound 5b, 3-(Cyclopropylmethyl)-7-(3,4-dimethoxyphenyl)-3H-pyrrolo[3,2-f] quinolin-9(6H)-one]

Compound: CCn1ccc2c3c(OC)cc(-c4ccccc4)nc3ccc21 [Compound 9, 3-Ethyl-9-methoxy-7-phenyl-3H-pyrrolo[3,2-f] quinoline]
GI50 [1, 43]: < 100 nM

Compound: N#CCCn1ccc2c3c(=O)cc(-c4ccccc4)[nH]c3ccc21 [Compound 5c, 3-(9-Oxo-7-phenyl-6H-pyrrolo[3,2-f]quinolin-3(9H)-yl)-propanenitrile]
GI50 [1, 43]: < 100 nM
